The results in this text go back to ChEMBL document CHEMBL1151697, “Synthesis and structure-activity relationships for biphenyl H3 receptor antagonists with moderate anti-cholinesterase activity” (Bioorg Med Chem, 2008).

Calls of active or inactive are those of the source. The rule behind the calls is not given here.

The target in experiment [1] is T1, Histamine H3 receptor (Homo sapiens, UniProt Q9Y5N1). As to the kind of experiment: Antagonist activity at human histamine H3 receptor expressed in SK-N-MC cells by CRE-mediated beta-galactosidase reporter gene assay administered 10 mins before (R)-alpha-methylhistamine challenge after 6 hrs. The experiment is classed as functional, cell-based. In outline: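 SK-N-MC cells stably carrying human H3 and a β-galactosidase reporter. Compound added to medium, forskolin 5 min later, then (R)-α-methylhistamine 10 min after compound; 6 h at 37 °C. Cells lysed in phosphate assay buffer (pH 8) with 0.5% Triton and 40 mM β-mercaptoethanol; β-galactosidase read at 570 nm. Means of 4–6 experiments.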
(In general: A reporter such as luciferase makes a cellular process visible.)

The target in experiment [2] is T1, Histamine H3 receptor. Briefly: Displacement of [3H]RAMHA from human histamine H3 receptor expressed in SK-N-MC cells. The experiment is classed as cell-based. An outline of the steps: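 SK-N-MC membranes bearing human H3 incubated 60 min at room temperature with 0.5 nM [3H]-(R)-α-methylhistamine and competitor (0.01 nM to 10 µM). Rapid filtration, two washes in ice-cold 50 mM Tris–HCl/5 mM EDTA. Nonspecific binding with 10 µM histamine. pKi via Cheng–Prusoff; means of 4–6 experiments.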

For experiment [3], the target named is Histamine H3 receptor (Rattus norvegicus, UniProt Q9QYN8). Briefly: Displacement of [3H]RAMHA from histamine H3 receptor in Wistar rat brain membrane. The experiment is classed as cell membranes. An outline of the steps:
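Membranes from male Wistar rat brain (150–200 g) incubated 45 min with 0.5 nM [3H]RAMHA and compound (0.03 nM to 10 µM) in 50 mM Tris–HCl pH 7.4, 50 mM NaCl, 0.5 mM EDTA. Vacuum filtration, two ice-cold buffer rinses. Nonspecific binding set with 10 µM thioperamide. pKi by Cheng–Prusoff.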
(In general: Loss of bound radioactivity is the signal in a displacement assay; it reports binding, not function.)

The subject of experiment [4] is SK-N-MC. As to the kind of experiment: Cytotoxicity against human SK-N-MC cells at 1 uM after 6 hrs by MTT test. Type of experiment: functional, cell-based. An outline of the steps:
(§1)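 MTT viability test: SK-N-MC cells held 6 h with compound (1–10 µM) or vehicle. MTT (5 mg/ml stock) added for 3 h, cells washed in PBS, formazan dissolved in 0.1 N HCl in isopropanol, absorbance read at 570 nm. Viability given relative to control.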
(In general: Formazan colour is commonly taken as a measure of viable cells.)

Experiment [5] deals with SK-N-MC. As to the kind of experiment: Cytotoxicity against human SK-N-MC cells at 10 uM after 6 hrs by MTT test. Type of experiment: functional, cell-based. In outline:
as §1

The target in the next experiment is Histamine H2 receptor (Cavia porcellus, UniProt P47747). As to the kind of experiment: (§2) Antagonist activity at histamine H2 receptor in guinea pig atrium assessed as changes in rate of spontaneous beat. Type of experiment: functional, tissue-based, Cardiac atrium. In outline: (§3)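 Guinea-pig atria (H2) in Ringer–Locke at 31 °C (mM: NaCl 154.0, KCl 5.6, CaCl2 1.08, NaHCO3 5.95, glucose 11.1), gassed 95% O2–5% CO2. Spontaneous beating rate recorded by cardiotachograph. Cumulative dimaprit curves (0.1–100 µM) run without and with compound up to 10 µM. Affinity given as pKB by Furchgott, or as pD2′ by Van Rossum if non-surmountable.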

The target in experiment [6] is Histamine H1 receptor (Cavia porcellus) (UniProt P31389). Briefly: Antagonist activity at histamine H1 receptor in guinea pig terminal ileum. The experiment is classed as functional, tissue-based. In outline: (§4)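 Guinea-pig (250–350 g) terminal ileum (H1) suspended isometrically in Krebs–Henseleit at 37 °C, aerated 95% O2–5% CO2. Cumulative histamine curves (1 nM to 1 µM) run without and with compound up to 10 µM. pKB (apparent pA2) from Furchgott's equation; pD2′ from Van Rossum's equation when antagonism was non-surmountable.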

The target in experiment [7] is Histamine H3 receptor (Cavia porcellus) (UniProt Q9JI35). Briefly: Antagonist activity at histamine H3 receptor in electrically-stimulated guinea pig ileum assessed as inhibition of (R)-alpha-methylhistamine-induced twitch contraction in presence of 1 uM mepyramine. Type of experiment: functional, tissue-based. In outline:
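Guinea-pig ileum, electrically stimulated (0.1 Hz, 1 ms, submaximal voltage). Twitch inhibition by cumulative (R)-α-methylhistamine (1 nM to 1 µM) with 1 µM mepyramine present. Compounds tested at 1 nM to 30 µM. Potency as pKB from Furchgott's equation, or as pD2′ (Van Rossum) for non-surmountable antagonism.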

Experiment [8] deals with T2, Acetylcholinesterase (Rattus norvegicus) (UniProt P37136).
T2 sequence (whole entry): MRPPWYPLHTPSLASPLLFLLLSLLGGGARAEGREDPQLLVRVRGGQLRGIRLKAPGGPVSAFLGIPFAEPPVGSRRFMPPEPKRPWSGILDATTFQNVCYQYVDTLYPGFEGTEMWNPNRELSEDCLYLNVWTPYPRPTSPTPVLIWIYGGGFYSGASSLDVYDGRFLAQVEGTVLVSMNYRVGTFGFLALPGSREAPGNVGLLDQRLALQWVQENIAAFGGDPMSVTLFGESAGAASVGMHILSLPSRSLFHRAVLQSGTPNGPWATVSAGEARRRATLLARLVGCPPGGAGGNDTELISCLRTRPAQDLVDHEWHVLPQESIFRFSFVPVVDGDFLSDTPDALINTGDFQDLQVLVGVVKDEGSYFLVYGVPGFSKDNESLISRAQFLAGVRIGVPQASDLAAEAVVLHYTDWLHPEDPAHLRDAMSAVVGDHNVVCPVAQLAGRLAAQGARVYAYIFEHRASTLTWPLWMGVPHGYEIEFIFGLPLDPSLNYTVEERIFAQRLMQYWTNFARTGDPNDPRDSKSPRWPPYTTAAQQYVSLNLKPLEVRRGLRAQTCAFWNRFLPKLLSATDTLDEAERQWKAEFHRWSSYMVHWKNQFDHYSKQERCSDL
As to the kind of experiment: Inhibition of acetylcholinesterase in Wistar rat brain homogenate at upto 10 uM by Ellman's method. Type of experiment: tissue-based.

Experiment [9] deals with Histamine H2 receptor (Cavia porcellus) (UniProt P47747). The experiment is described as §2. Type of experiment: functional, tissue-based. Conditions: Cardiac atrium. In outline: as §3
In a further experiment the target is Histamine H4 receptor (Homo sapiens, UniProt Q9H3N8). As to the kind of experiment: Displacement of [3H]histamine from human histamine H4 receptor expressed in SK-N-MC cells at upto 10 uM.
Experiment [10] concerns the target T2, Acetylcholinesterase (Rattus norvegicus). Briefly: Inhibition of acetylcholinesterase in Wistar rat brain homogenate at upto 1 to 100 uM by Ellman's method. Type of experiment: tissue-based. An outline of the steps: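 Male Wistar rat (150–200 g) brain homogenate in 0.1 M phosphate buffer (pH 8.0) with DTNB (5 mM) and compound at 1–100 µM. Reaction started at 37 °C by adding acetylthiocholine (75 mM solution) and stopped after 15 min with 4% formalin. 5-Thio-2-nitrobenzoate absorbance at 412 nm. Percent inhibition versus control; reported as pIC50.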

For another experiment, the target named is T3, Acetylcholinesterase (Rattus norvegicus, UniProt P37136).
T3 sequence (P37136 whole entry): T2 sequence (whole entry)
Briefly: Inhibition of acetylcholinesterase in Wistar rat brain homogenate by Ellman's method. Type of experiment: tissue-based.

Experiment [11] has as its target Histamine H2 receptor (Cavia porcellus) (UniProt P47747). Briefly: Antagonist activity at histamine H2 receptor in guinea pig atrium assessed as changes in rate of spontaneous beat at upto 0.1 uM. Conditions: Cardiac atrium. The experiment is classed as functional, tissue-based. In outline:
as §3

For experiment [12] the target is unchanged. As to the kind of experiment: Antagonist activity at histamine H2 receptor in guinea pig atrium assessed as changes in rate of spontaneous beat at upto 3 uM. Type of experiment: functional, tissue-based. Conditions: Cardiac atrium. In outline: as §3
Experiment [13] deals with Histamine H1 receptor (Cavia porcellus) (UniProt P31389). As to the kind of experiment: Antagonist activity at histamine H1 receptor in guinea pig terminal ileum at upto 10 uM. Type of experiment: functional, tissue-based. An outline of the steps:
as §4

Sequence of Histamine H1 receptor (Cavia porcellus) (P31389 whole entry): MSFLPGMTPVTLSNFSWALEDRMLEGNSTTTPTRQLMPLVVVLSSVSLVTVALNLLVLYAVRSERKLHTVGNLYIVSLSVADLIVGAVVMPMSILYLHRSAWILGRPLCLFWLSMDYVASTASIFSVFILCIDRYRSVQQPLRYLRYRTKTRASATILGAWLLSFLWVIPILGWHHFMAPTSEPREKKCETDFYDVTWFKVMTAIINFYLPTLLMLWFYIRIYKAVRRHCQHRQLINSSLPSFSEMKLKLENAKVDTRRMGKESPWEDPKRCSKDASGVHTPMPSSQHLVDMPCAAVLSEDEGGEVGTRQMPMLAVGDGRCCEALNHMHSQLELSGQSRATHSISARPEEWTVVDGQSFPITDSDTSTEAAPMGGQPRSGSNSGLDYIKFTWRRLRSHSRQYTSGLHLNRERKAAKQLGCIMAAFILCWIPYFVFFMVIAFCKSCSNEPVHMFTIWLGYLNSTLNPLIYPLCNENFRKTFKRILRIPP
Sequence of Histamine H4 receptor (Q9H3N8 whole entry): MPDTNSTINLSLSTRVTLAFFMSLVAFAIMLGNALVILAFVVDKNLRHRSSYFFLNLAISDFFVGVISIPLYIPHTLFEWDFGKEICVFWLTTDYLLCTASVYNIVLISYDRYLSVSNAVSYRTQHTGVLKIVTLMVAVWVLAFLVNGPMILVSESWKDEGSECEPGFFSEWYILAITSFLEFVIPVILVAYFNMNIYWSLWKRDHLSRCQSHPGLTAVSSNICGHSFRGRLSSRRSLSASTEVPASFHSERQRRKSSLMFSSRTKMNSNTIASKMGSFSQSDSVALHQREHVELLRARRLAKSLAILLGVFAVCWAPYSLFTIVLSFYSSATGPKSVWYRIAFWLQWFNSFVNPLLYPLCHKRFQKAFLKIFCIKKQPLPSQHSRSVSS
T1 sequence (Q9Y5N1 whole entry): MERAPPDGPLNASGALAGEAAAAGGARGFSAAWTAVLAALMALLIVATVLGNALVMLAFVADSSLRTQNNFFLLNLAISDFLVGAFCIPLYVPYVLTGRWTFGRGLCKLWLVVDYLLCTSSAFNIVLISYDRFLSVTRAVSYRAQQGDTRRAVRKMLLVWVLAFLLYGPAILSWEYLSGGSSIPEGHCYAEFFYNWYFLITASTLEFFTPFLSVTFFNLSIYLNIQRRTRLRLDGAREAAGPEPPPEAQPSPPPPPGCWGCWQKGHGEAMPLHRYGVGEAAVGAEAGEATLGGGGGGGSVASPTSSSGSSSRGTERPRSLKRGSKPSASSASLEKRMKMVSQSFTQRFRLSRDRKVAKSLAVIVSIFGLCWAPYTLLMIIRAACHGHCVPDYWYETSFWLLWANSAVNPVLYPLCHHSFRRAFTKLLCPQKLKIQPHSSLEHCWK
Sequence of Histamine H3 receptor (Cavia porcellus) (Q9JI35 whole entry): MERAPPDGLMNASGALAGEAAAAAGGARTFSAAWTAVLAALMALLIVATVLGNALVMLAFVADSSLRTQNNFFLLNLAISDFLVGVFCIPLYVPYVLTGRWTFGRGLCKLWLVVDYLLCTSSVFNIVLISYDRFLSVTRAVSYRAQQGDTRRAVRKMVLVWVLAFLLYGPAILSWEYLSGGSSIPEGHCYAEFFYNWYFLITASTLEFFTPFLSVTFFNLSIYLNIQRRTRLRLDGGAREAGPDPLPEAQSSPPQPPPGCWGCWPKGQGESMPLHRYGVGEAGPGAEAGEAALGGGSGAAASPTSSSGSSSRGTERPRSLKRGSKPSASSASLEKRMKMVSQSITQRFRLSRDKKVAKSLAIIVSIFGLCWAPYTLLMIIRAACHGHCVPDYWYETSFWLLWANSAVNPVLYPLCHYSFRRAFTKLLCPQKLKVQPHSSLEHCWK
Sequence of Histamine H2 receptor (Cavia porcellus) (P47747 whole entry): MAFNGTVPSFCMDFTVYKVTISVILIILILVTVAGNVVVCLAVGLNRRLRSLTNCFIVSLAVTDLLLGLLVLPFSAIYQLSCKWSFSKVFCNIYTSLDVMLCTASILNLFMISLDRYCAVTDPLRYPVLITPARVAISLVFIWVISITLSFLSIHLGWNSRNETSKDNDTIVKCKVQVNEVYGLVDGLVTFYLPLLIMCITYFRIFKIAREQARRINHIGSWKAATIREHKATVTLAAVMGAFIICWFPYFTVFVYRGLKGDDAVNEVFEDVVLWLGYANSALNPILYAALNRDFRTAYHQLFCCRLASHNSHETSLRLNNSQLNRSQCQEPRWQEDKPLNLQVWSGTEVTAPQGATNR
Sequence of Histamine H3 receptor (Rattus norvegicus, UniProt Q9QYN8) (Q9QYN8 whole entry): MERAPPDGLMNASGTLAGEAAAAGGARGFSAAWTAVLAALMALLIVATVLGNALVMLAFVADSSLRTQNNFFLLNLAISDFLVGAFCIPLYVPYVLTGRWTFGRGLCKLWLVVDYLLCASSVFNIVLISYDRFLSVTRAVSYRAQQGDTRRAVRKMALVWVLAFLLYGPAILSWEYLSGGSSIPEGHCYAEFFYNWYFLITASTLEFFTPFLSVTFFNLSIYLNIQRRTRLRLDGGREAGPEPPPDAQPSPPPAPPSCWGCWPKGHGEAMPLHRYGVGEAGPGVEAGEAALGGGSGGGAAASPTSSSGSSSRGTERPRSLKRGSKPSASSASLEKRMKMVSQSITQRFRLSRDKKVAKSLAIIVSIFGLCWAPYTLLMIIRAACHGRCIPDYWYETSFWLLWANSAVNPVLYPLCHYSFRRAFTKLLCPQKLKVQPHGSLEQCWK
Sequence of Histamine H2 receptor (P47747 whole entry): as the sequence (P47747 whole entry) above

What is called pKb is the negative decadic logarithm of the Kb, by convention in mol/L. One may read the Ki as the equilibrium dissociation constant of an inhibitor or competing ligand from its target. A lower Ki goes with tighter binding. By EC50 is commonly meant the concentration giving half of the maximal effect. On to `CCCN(CCC)Cc1ccc(-c2ccc(CN(CCC)CCC)cc2)cc1`, for which the pKb at Histamine H3 receptor [1] was found to be 7.8; in experiment [6], 5.54; in experiment [7], 8.78. Further, the Ki on Histamine H3 receptor [2] was 9.33 nM; on Histamine H3 receptor [3], 3.16 nM. For the same molecule, the Activity entry with SK-N-MC [4] and in the experiment on SK-N-MC [5] was “Not toxic” in each case. Further, the 50% effective concentration (EC50) at Histamine H2 receptor was 3390 nM.
Consider `c1cc(-c2ccc(CCN3CCCCC3)cc2)ccc1CCN1CCCCC1`, for which the negative-log Kb (pKb) on Histamine H3 receptor [1] turned out to be 8.5; in experiment [9] it was 6.38; in experiment [6], 5.32; in experiment [7], 8.43. Also, the Activity result in the experiment on SK-N-MC [4] and in the experiment with SK-N-MC [5] was “Not toxic” each time. For the same molecule, the outcome (in experiment [8]; at Histamine H4 receptor) was inactive.
What is called inhibition is the share of the control response that was lost under treatment. As a reminder, the IC50 is the midpoint of a concentration-inhibition curve. The low end stands for higher potency, the high end for lower potency. Regarding `CN(Cc1ccccc1)Cc1ccc(-c2ccc(CN3CCCCC3)cc2)cc1`, the values for the pKb (at Histamine H3 receptor [1]; in [7]) were 7.98 and 7.34, respectively. Moreover, the Ki is 6.76 nM on Histamine H3 receptor [2] and 14.1 nM at Histamine H3 receptor [3]. In addition, the Activity result with SK-N-MC [4] and with SK-N-MC [5] was “Not toxic” throughout. For the same molecule, the inhibition in [10] stood at 79%. In addition, 3160 nM corresponded to half-maximal inhibition at Acetylcholinesterase (IC50). Further, the outcome (in [11]; at Histamine H4 receptor) was inactive. In addition, the pD2 in experiment [6] was 4.75.
In the case of `CN(C)Cc1ccc(-c2ccc(CN3CCCCC3)cc2)cc1`, the pKb at Histamine H3 receptor [1] was 8.92; in [7], 9.05. Moreover, the inhibitory constant (Ki) at Histamine H3 receptor [2] is 2.19 nM; at Histamine H3 receptor [3] it was 1.32 nM. For the same molecule, the Activity entry in the experiment on SK-N-MC [4] and in the experiment with SK-N-MC [5] was “Not toxic” each time. Also, the result (in experiment [8]; in experiment [12]; in experiment [13]; on Histamine H4 receptor) was inactive.
For the molecule `CC1CCN(CCc2ccc(-c3ccc(CCN4CCC(C)CC4)cc3)cc2)CC1`, the negative logarithm of the Kb (pKb) on Histamine H3 receptor [1] is 8.17; in experiment [6] it was 5.85; in experiment [7] it was 7.43. Besides, the values for the Ki at Histamine H3 receptor [2] and at Histamine H3 receptor [3] were 16.6 nM and 55 nM, respectively. Also, the Activity entry in the experiment on SK-N-MC [4] and with SK-N-MC [5] was “Not toxic” each time. For the same molecule, the result (in experiment [8]; in [11]; at Histamine H4 receptor) was inactive.
